Test results reported in ChEMBL document CHEMBL4811233, “Synthesis, Structure-Activity Relationships, and Antiviral Activity of Allosteric Inhibitors of Flavivirus NS2B-NS3 Protease” (J Med Chem, 2021).
Activity calls are given as the source filed them. No cut-off for these calls is given here.

Each compound was assayed against Genome polyprotein (dengue virus type 2, UniProt P29990) (assay: Inhibition Dengue serotype-2 NS3B/NS3 protease using 7-amino-4-methylcoumarin as substrate by fluorescence assay). Settings: not given.
Chain of Genome polyprotein (dengue virus type 2, UniProt P29990) (P29990 1346-1475 limits assumed): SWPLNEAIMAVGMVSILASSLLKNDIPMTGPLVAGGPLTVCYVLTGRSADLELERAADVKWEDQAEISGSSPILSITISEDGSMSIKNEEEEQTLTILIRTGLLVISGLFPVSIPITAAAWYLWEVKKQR
Chain of Genome polyprotein (dengue virus type 2, UniProt P29990) (P29990 1476-2093 limits assumed): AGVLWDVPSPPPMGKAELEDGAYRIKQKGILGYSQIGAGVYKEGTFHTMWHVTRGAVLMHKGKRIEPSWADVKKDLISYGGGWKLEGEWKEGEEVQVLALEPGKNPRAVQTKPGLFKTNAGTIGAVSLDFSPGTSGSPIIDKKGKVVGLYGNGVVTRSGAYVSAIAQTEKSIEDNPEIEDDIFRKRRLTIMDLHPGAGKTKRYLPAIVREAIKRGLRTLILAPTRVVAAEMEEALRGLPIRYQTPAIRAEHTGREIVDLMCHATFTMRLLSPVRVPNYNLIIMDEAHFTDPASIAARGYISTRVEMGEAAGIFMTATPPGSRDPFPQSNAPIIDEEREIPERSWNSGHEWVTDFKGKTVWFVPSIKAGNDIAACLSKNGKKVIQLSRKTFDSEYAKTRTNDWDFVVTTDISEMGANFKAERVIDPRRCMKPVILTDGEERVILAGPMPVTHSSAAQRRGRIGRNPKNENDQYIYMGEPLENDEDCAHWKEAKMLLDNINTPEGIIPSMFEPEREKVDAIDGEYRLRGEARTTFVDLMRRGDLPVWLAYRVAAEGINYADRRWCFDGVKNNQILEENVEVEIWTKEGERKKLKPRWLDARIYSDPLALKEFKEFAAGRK

Point of comparison: `NCc1ccc(-c2ncc(OCC3CCNCC3)nc2-c2ccc(-c3ccoc3)cc2)cc1`, IC50 590 nM. Against it:
- CC(C)(C)c1ccc(-c2ncc(OCC3CCNCC3)nc2-c2ccc(C(C)(C)C)cc2)cc1 — 14-fold higher, 8400 nM
- NCc1ccc(-c2ccc(NCC3CCNCC3)nc2-c2ccc(-c3ccoc3)cc2)cc1 — within 1.5-fold, 860 nM
- NCc1ccc(-c2ncc(OCC3CCNCC3)nc2-c2ccc(C3CCOCC3)cc2)cc1 — 4.1-fold higher, 2400 nM
- NCc1ccc(-c2ncc(OCC3CCNCC3)nc2-c2ccc(Oc3ccccc3)cc2)cc1 — higher, > 50000 nM
- Ic1ccc(-c2ncc(OCCC3CCNCC3)nc2-c2ccc(I)cc2)cc1 — 17-fold higher, 10200 nM
- Brc1ccc(-c2ncc(OCC3CCNCC3)nc2-c2ccc(Br)cc2)cc1 — 59-fold higher, 35000 nM
- CC(C)(C)C(=O)OCc1ccc(-c2ncc(OCC3CCNCC3)nc2-c2ccc(COC(=O)C(C)(C)C)cc2)cc1 — 23-fold higher, 13400 nM
- NCc1ccc(-c2ncc(NCC3CCNCC3)nc2-c2ccc(-c3ccoc3)cc2)cc1 — 2-fold lower, 290 nM
- NCc1ccc(-c2ncc(OCC3CCNCC3)nc2-c2ccc(-c3cn[nH]c3)cc2)cc1 — 2.8-fold lower, 210 nM
- c1cc(-c2ccc(-c3ncc(OCC4CCNCC4)nc3-c3ccc(-c4ccsc4)cc3)cc2)cs1 — 6.1-fold higher, 3600 nM
- NC(=O)c1ccc(-c2ncc(OCC3CCNCC3)nc2-c2ccc(-c3ccoc3)cc2)cc1 — 1.7-fold higher, 980 nM
- CNCc1ccc(-c2ncc(OCC3CCNCC3)nc2-c2ccc(-c3ccoc3)cc2)cc1 — within 1.5-fold, 730 nM
- Cc1cc(CN)ccc1-c1ncc(OCC2CCNCC2)nc1-c1ccc(CN)cc1C — 11-fold higher, 6300 nM
- ONCc1ccc(-c2ncc(OCCC3CCNCC3)nc2-c2ccc(CNO)cc2)cc1 — 6.4-fold higher, 3800 nM
- NCc1ccc(-c2ncc(OCC3CCNCC3)nc2-c2ccc3[nH]ccc3c2)cc1 — within 1.5-fold, 640 nM
- NCc1ccc(-c2ncc(OCC3CCNCC3)nc2-c2ccc(-c3ccncc3)cc2)cc1 — higher, > 50000 nM

These compounds were tested against Nonstructural protein 3 (Zika virus, UniProt A0A024AXB9) (assay: Inhibition Zika virus NS2B (47 to 95 residues)/NS3 (1 to 170 residues) protease expressed in Escherichia coli BL21 using 7-amino-4-methylcoumarin as substrate by fluorescence assay). Settings: not given.
Chain of Nonstructural protein 3 (A0A024AXB9 whole entry, the tested form may be a part): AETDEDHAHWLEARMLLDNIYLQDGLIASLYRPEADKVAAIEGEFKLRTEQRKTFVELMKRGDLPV
Outline: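 Single-chain NS2B(47–95)–Gly4-Ser-Gly4–NS3(1–170) enzyme at 1 nM in 20 mM HEPES pH 7.3 with 0.05% Triton X-100. Compound (1 nM–10 µM, triplicate) is preincubated 10 min before adding Bz-Nle-Lys-Lys-Arg-AMC at 20 µM. Fluorescence (Ex 360/Em 460 nm) is read every 30 s. IC50 comes from dose-response fitting of initial velocities, 3 independent experiments with SD.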

Point of comparison: `c1cc(-c2ccc(-c3ncc(OCC4CCNCC4)nc3-c3ccc(-c4ccsc4)cc3)cc2)cs1`, IC50 1400 nM. Against it:
- CC(C)(C)c1ccc(-c2ncc(OCC3CCNCC3)nc2-c2ccc(C(C)(C)C)cc2)cc1 — 2.2-fold higher, 3100 nM
- NCc1ccc(-c2ccc(NCC3CCNCC3)nc2-c2ccc(-c3ccoc3)cc2)cc1 — 1.8-fold lower, 790 nM
- NCc1ccc(-c2ncc(OCC3CCNCC3)nc2-c2ccc(C3CCOCC3)cc2)cc1 — 11-fold lower, 130 nM
- NCc1ccc(-c2nc(OCC3CCNCC3)cnc2-c2ccc(-c3ccoc3)cc2)cc1 — 2.1-fold lower, 680 nM
- NCc1ccc(-c2ncc(OCC3CCNCC3)nc2-c2ccc(Oc3ccccc3)cc2)cc1 — 23-fold higher, 32600 nM
- CC(Oc1cnc(-c2ccc(CN)cc2)c(-c2ccc(-c3ccoc3)cc2)n1)C1CCNCC1 (racemic) — 5.8-fold lower, 240 nM
- Ic1ccc(-c2ncc(OCCC3CCNCC3)nc2-c2ccc(I)cc2)cc1 — 3.4-fold higher, 4700 nM
- Brc1ccc(-c2ncc(OCC3CCNCC3)nc2-c2ccc(Br)cc2)cc1 — 16-fold higher, 21700 nM
- CC(C)(C)C(=O)OCc1ccc(-c2ncc(OCC3CCNCC3)nc2-c2ccc(COC(=O)C(C)(C)C)cc2)cc1 — 7-fold higher, 9800 nM
- NCc1ccc(-c2ncc(NCC3CCNCC3)nc2-c2ccc(-c3ccoc3)cc2)cc1 — 3.5-fold lower, 400 nM
- NCc1ccc(-c2ncc(OCC3CCNCC3)nc2-c2ccc(-c3cn[nH]c3)cc2)cc1 — 1.8-fold lower, 760 nM
- NCc1ccc(-c2cc(CNCC3CCNCC3)sc2-c2ccc(CN)cc2)cc1 — 7.6-fold higher, 10700 nM
- NC(=O)c1ccc(-c2ncc(OCC3CCNCC3)nc2-c2ccc(-c3ccoc3)cc2)cc1 — within 1.5-fold, 1100 nM
- NCc1ccc(-c2ncc(OCC3CCNCC3)nc2-c2ccc(C3CCOCC3)nc2)cc1 — within 1.5-fold, 1000 nM
- Cc1cc(CN)ccc1-c1ncc(OCC2CCNCC2)nc1-c1ccc(CN)cc1C — 1.5-fold higher, 2100 nM
- ONCc1ccc(-c2ncc(OCCC3CCNCC3)nc2-c2ccc(CNO)cc2)cc1 — within 1.5-fold, 1600 nM
- NCc1ccc(-c2ncc(OCC3CCNCC3)nc2-c2ccc(-c3ccncc3)cc2)cc1 — 19-fold higher, 26500 nM
- Cc1cc(-c2nc(OCC3CCNCC3)cnc2-c2ccc(CN)cc2)ccc1-c1ccoc1 — 7.6-fold higher, 10600 nM

These compounds were tested against Genome polyprotein (West Nile virus, UniProt P06935) (assay: Inhibition West Nile virus NS3B/NS3 protease using 7-amino-4-methylcoumarin as substrate by fluorescence assay). Settings: not given.
Chain of Genome polyprotein (West Nile virus, UniProt P06935) (P06935 1371-1501 limits assumed): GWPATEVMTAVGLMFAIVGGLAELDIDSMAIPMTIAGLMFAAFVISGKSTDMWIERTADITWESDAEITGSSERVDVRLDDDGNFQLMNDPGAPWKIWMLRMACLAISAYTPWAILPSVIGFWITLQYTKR
Chain of Genome polyprotein (West Nile virus, UniProt P06935) (P06935 1502-2120 limits assumed): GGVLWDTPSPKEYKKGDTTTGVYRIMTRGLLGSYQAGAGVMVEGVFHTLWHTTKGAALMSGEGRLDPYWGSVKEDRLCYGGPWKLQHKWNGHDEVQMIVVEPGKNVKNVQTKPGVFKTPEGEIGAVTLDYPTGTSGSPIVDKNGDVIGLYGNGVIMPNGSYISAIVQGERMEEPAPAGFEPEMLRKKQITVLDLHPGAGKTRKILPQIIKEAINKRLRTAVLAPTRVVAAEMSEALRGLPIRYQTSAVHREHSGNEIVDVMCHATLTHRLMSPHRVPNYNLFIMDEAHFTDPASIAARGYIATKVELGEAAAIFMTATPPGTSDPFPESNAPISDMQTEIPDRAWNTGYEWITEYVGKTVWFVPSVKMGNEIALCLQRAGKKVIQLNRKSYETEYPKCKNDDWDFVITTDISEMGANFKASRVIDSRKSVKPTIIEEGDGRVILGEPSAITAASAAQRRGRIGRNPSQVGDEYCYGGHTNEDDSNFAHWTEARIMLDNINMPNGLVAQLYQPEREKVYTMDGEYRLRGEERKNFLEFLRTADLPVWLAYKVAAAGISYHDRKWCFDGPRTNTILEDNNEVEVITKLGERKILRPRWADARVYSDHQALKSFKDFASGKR

Point of comparison: `CC(C)(C)c1ccc(-c2ncc(OCC3CCNCC3)nc2-c2ccc(C(C)(C)C)cc2)cc1`, IC50 9500 nM. Against it:
- NCc1ccc(-c2ccc(NCC3CCNCC3)nc2-c2ccc(-c3ccoc3)cc2)cc1 — 7.3-fold lower, 1300 nM
- NCc1ccc(-c2ncc(OCC3CCNCC3)nc2-c2ccc(-c3ccoc3)cc2)cc1 — 12-fold lower, 780 nM
- NCc1ccc(-c2ncc(OCC3CCNCC3)nc2-c2ccc(C3CCOCC3)cc2)cc1 — 12-fold lower, 820 nM
- NCc1ccc(-c2ncc(OCC3CCNCC3)nc2-c2ccc(Oc3ccccc3)cc2)cc1 — higher, > 50000 nM
- Ic1ccc(-c2ncc(OCCC3CCNCC3)nc2-c2ccc(I)cc2)cc1 — 5.3-fold lower, 1800 nM
- Brc1ccc(-c2ncc(OCC3CCNCC3)nc2-c2ccc(Br)cc2)cc1 — higher, > 50000 nM
- CC(C)(C)C(=O)OCc1ccc(-c2ncc(OCC3CCNCC3)nc2-c2ccc(COC(=O)C(C)(C)C)cc2)cc1 — 2.1-fold higher, 20000 nM
- NCc1ccc(-c2ncc(NCC3CCNCC3)nc2-c2ccc(-c3ccoc3)cc2)cc1 — 19-fold lower, 510 nM
- c1cc(-c2ccc(-c3ncc(OCC4CCNCC4)nc3-c3ccc(-c4ccsc4)cc3)cc2)cs1 — within 1.5-fold, 6600 nM
- NCc1ccc(-c2cc(CNCC3CCNCC3)sc2-c2ccc(CN)cc2)cc1 — higher, > 50000 nM
- NC(=O)c1ccc(-c2ncc(OCC3CCNCC3)nc2-c2ccc(-c3ccoc3)cc2)cc1 — 7.1-fold lower, 1340 nM
- CNCc1ccc(-c2ncc(OCC3CCNCC3)nc2-c2ccc(-c3ccoc3)cc2)cc1 — 11-fold lower, 870 nM
- Cc1cc(CN)ccc1-c1ncc(OCC2CCNCC2)nc1-c1ccc(CN)cc1C — 2.6-fold lower, 3600 nM
- ONCc1ccc(-c2ncc(OCCC3CCNCC3)nc2-c2ccc(CNO)cc2)cc1 — 3-fold lower, 3200 nM
- NCc1ccc(-c2ncc(OCC3CCNCC3)nc2-c2ccc3[nH]ccc3c2)cc1 — 10-fold lower, 930 nM
- NCc1ccc(-c2ncc(OCC3CCNCC3)nc2-c2ccc(-c3ccncc3)cc2)cc1 — higher, > 50000 nM

What follows are compounds tested on Zika virus (assay: Antiviral activity against Zika virus infected in human U87 cells assessed as reduction in infectious virus in supernatant by measuring infection of Vero cells preincubated with viral infected […] cells for 48 hrs and measured following infection of supernatants with Vero cells for 7 days by microscopy). Settings: U-87 MG.
Assay type: functional
Outline: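 U87 cells (2×10^4/well, DMEM with 2% FBS monolayer) infected with ZIKV FLR strain (passage-3 stock) at MOI 0.01 for 1 h, then washed. Compound added in triplicate for 48 h at 37 °C. Supernatant half-log dilutions are titrated on Vero cells in quadruplicate for 7 days, with CPE read by microscopy plus MTT. EC68 is the half-log TCID50 reduction versus control; ≥2 independent experiments.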

Point of comparison: `NCc1ccc(-c2ncc(OCC3CCNCC3)nc2-c2ccc(-c3cn[nH]c3)cc2)cc1`, EC68 2.5 µM. Against it:
- CC(C)(C)c1ccc(-c2ncc(OCC3CCNCC3)nc2-c2ccc(C(C)(C)C)cc2)cc1 — 2-fold higher, 5 µM
- NCc1ccc(-c2ccc(NCC3CCNCC3)nc2-c2ccc(-c3ccoc3)cc2)cc1 — 2.1-fold lower, 1.2 µM
- NCc1ccc(-c2ncc(OCC3CCNCC3)nc2-c2ccc(-c3ccoc3)cc2)cc1 — 8.3-fold lower, 0.3 µM
- NCc1ccc(-c2ncc(OCC3CCNCC3)nc2-c2ccc(C3CCOCC3)cc2)cc1 — 4.2-fold lower, 0.6 µM
- NCc1ccc(-c2nc(OCC3CCNCC3)cnc2-c2ccc(-c3ccoc3)cc2)cc1 — 2.1-fold lower, 1.2 µM
- CC(Oc1cnc(-c2ccc(CN)cc2)c(-c2ccc(-c3ccoc3)cc2)n1)C1CCNCC1 (racemic) — 2.1-fold lower, 1.2 µM
- Brc1ccc(-c2ncc(OCC3CCNCC3)nc2-c2ccc(Br)cc2)cc1 — higher, > 10 µM
- NCc1ccc(-c2ncc(OCC3CCNCC3)nc2-c2ccc(O)cc2)cc1 — higher, > 10 µM
- NCc1ccc(-c2ncc(NCC3CCNCC3)nc2-c2ccc(-c3ccoc3)cc2)cc1 — 2.1-fold lower, 1.2 µM
- NC(=O)c1ccc(-c2ncc(OCC3CCNCC3)nc2-c2ccc(-c3ccoc3)cc2)cc1 — the same, 2.5 µM
- CNCc1ccc(-c2ncc(OCC3CCNCC3)nc2-c2ccc(-c3ccoc3)cc2)cc1 — 2.1-fold lower, 1.2 µM
- NCc1ccc(-c2ncc(OCC3CCNCC3)nc2-c2ccc(C3CCOCC3)nc2)cc1 — within 1.5-fold, 3 µM
- NCc1ccc(-c2ncc(OCC3CCNCC3)nc2-c2ccc3[nH]ccc3c2)cc1 — the same, 2.5 µM

What follows are compounds tested on U-87 MG (assay: Cytotoxicity against human U87 cells assessed as inhibition of proliferation at 10 uM by MTT assay). Settings: u-87mg atcc.
Assay type: cell-based

`NCc1ccc(-c2ncc(OCC3CCNCC3)nc2-c2ccc(C3CCOCC3)cc2)cc1` was tested, and the Activity was “Non-Toxic”.
`NCc1ccc(-c2ncc(OCC3CCNCC3)nc2-c2ccc(C3CCOCC3)nc2)cc1` was tested, and the Activity was “Non-Toxic”.
`Cc1cc(-c2nc(OCC3CCNCC3)cnc2-c2ccc(CN)cc2)ccc1-c1ccoc1` was tested, and the Activity was “Non-Toxic”.

Each compound was assayed on Vero (assay: Cytotoxicity against African green monkey Vero cells assessed as inhibition of proliferation at 10 uM by MTT assay). Settings: chlorocebus sabaeus.
Assay type: cell-based

For `NCc1ccc(-c2ncc(OCC3CCNCC3)nc2-c2ccc(C3CCOCC3)cc2)cc1`, the Activity was “Non-Toxic”.
For `NCc1ccc(-c2ncc(OCC3CCNCC3)nc2-c2ccc(C3CCOCC3)nc2)cc1`, the Activity was “Non-Toxic”.
For `Cc1cc(-c2nc(OCC3CCNCC3)cnc2-c2ccc(CN)cc2)ccc1-c1ccoc1`, the Activity was “Non-Toxic”.

Each compound was assayed on Zika virus (assay: Antiviral activity against Zika Serotype 2 infected mouse model assessed as inhibition of viral load in plasma at 30 mg/kg treated for 3 days). Settings: 72 h, time 3 day.
Assay type: functional

`NCc1ccc(-c2ncc(OCC3CCNCC3)nc2-c2ccc(-c3ccoc3)cc2)cc1` was tested, and the inhibition in vivo at 30 mg/kg was 96%.

These compounds were tested on Zika virus (assay: Antiviral activity against Zika Serotype 2 infected mouse model assessed as inhibition of viral load in brain at 30 mg/kg treated for 3 days). Settings: 72 h, time 3 day.
Assay type: functional

`NCc1ccc(-c2ncc(OCC3CCNCC3)nc2-c2ccc(-c3ccoc3)cc2)cc1` was tested, and the inhibition in vivo at 30 mg/kg was 98%.

These compounds were tested on Zika virus (assay: Antiviral activity against Zika virus infected in human U87 cells assessed as inhibition of viral replication at 10 uM). Settings: not given.
Assay type: functional, organism-based

With `NCc1ccc(-c2ncc(OCC3CCNCC3)nc2-c2ccc(O)cc2)cc1` the inhibition was “inactive”.
